Activity calls are given as the source filed them. The rule behind the calls is not given here.
Tests used:
Mu-type opioid receptor [1] = biological target: T1, Mu-type opioid receptor (Mus musculus, UniProt P42866); test: Stimulation of mouse MOR expressed in CHO cells after […] by [35S]GTPgammaS binding assay; assay type: functional, cell-based
Mu-type opioid receptor [2] = biological target: T1, Mu-type opioid receptor; test: Displacement of [3H]naloxane from mouse MOR expressed in CHO cells after […]; assay type: cell-based
Mus musculus [3] = organism: Mus musculus; test: Selectivity ratio of Ki for mouse DOR to Ki for mouse MOR
[4] = biological target: Mu-type opioid receptor (Mus musculus) (UniProt P42866); test: Stimulation of mouse MOR expressed in CHO cells after […] by [35S]GTPgammaS binding assay relative to DAMGO; assay type: functional, cell-based
Chain of Mu-type opioid receptor (Mus musculus) (P42866 whole entry): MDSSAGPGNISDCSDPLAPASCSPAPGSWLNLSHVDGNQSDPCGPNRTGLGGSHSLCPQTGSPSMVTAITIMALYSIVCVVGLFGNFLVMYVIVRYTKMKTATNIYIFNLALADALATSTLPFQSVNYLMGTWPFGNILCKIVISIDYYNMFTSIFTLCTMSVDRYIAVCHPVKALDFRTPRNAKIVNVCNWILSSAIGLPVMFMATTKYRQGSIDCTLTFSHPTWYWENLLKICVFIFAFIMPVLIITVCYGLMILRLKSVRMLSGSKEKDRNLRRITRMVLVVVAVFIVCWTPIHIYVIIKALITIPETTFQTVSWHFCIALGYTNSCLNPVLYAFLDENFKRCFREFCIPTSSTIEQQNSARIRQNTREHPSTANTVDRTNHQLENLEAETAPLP

[5] = biological target: T2, Delta-type opioid receptor (Mus musculus, UniProt P32300); test: Displacement of [3H]naltrindole from mouse DOR expressed in CHO cells after […]; assay type: cell-based
T2 sequence (P32300 whole entry): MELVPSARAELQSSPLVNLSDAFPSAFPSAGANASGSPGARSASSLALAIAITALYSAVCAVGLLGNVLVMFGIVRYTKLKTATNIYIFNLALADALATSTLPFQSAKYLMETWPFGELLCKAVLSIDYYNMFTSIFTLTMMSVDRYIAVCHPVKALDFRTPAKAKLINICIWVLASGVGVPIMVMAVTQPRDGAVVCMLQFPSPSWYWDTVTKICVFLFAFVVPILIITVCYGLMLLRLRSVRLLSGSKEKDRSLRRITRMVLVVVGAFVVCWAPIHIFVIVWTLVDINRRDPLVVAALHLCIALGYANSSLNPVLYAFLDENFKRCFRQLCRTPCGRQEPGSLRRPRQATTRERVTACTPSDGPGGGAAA

Mus musculus [6] = test: Reversal of morphine-induced antinociceptive activity in Swiss-Webster mouse at 1 mg/kg, sc administered 5 mins prior to morphine challenge measured after 20 mins by warm water tail-flick test relative to control; assay type: functional
Mus musculus [7] = organism: Mus musculus; test: Selectivity ratio of Ki for mouse KOR to Ki for mouse MOR
[8] = biological target: T3, Kappa-type opioid receptor (Mus musculus, UniProt P33534); test: Displacement of [3H]diprenorphine from mouse KOR expressed in CHO cells after […]; assay type: cell-based
T3 sequence (P33534 whole entry): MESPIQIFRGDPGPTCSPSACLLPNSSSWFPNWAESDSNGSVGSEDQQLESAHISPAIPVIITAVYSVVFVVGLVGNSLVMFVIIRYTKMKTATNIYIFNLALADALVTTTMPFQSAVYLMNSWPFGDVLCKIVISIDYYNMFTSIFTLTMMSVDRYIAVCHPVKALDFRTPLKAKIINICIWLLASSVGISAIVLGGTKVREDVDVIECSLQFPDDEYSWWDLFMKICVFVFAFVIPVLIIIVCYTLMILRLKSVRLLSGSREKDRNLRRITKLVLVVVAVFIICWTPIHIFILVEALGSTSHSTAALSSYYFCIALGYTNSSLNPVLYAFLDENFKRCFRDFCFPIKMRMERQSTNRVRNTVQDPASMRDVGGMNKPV

Mus musculus [9] = test: Reversal of morphine-induced antinociceptive activity in sc dosed Swiss-Webster mouse administered 5 mins prior to morphine challenge measured after 20 mins by warm water tail-flick test relative to control; assay type: functional
[10] = biological target: T3, Kappa-type opioid receptor; test: Agonist activity at mouse KOR expressed in CHO cells after […] by [35S]GTPgammaS binding assay; assay type: functional, cell-based
[11] = biological target: T2, Delta-type opioid receptor; test: Agonist activity at mouse DOR expressed in CHO cells after […] by [35S]GTPgammaS binding assay; assay type: functional, cell-based
[12] = biological target: Kappa-type opioid receptor (Mus musculus) (UniProt P33534); test: Agonist activity at mouse KOR expressed in CHO cells after […] by [35S]GTPgammaS binding assay relative to (+/-)-trans-U50488; assay type: functional, cell-based
Chain of Kappa-type opioid receptor (Mus musculus) (P33534 whole entry): as above

[13] = biological target: Delta-type opioid receptor (Mus musculus) (UniProt P32300); test: Agonist activity at mouse DOR expressed in CHO cells after […] by [35S]GTPgammaS binding assay relative to SNC80; assay type: functional, cell-based
Chain of Delta-type opioid receptor (Mus musculus) (P32300 whole entry): as the sequence (P32300 whole entry) above

Mus musculus [14] = test: Antinociceptive activity in Swiss-Webster mouse at 10 mg/kg, sc after 20 mins by warm water tail-flick test relative to control; assay type: functional; conditions: route subcutaneous
[15] = biological target: T3, Kappa-type opioid receptor; test: Partial agonist activity at mouse KOR expressed in CHO cells after […] by [35S]GTPgammaS binding assay; assay type: functional, cell-based
Mu-type opioid receptor [16] = biological target: T4, Mu-type opioid receptor (Homo sapiens, UniProt P35372); test: Antagonist activity at human MOR expressed in CHO cells assessed as inhibition of DAMGO-induced increase in intracellular Ca2+ level incubated for 15 mins prior to DAMGO addition by microplate reader analysis; assay type: functional, cell-based
T4 sequence (P35372 whole entry): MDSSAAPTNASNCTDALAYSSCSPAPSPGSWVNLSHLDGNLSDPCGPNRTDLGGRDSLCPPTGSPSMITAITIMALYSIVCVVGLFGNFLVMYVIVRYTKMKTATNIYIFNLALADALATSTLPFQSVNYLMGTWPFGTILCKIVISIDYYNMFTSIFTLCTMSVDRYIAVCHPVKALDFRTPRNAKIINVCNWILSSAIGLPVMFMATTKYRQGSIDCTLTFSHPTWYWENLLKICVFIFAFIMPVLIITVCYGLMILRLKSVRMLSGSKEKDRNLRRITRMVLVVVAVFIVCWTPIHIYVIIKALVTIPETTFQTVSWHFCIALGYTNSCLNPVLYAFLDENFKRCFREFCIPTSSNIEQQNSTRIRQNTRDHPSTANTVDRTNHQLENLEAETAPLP

Mus musculus [17] = test: Antinociceptive activity in sc dosed Swiss-Webster mouse after 20 mins by warm water tail-flick test relative to control; assay type: functional
Mu-type opioid receptor [18] = biological target: T4, Mu-type opioid receptor; test: Agonist activity at human MOR expressed in CHO cells assessed as increase in intracellular Ca2+ level after 30 mins by microplate reader analysis; assay type: functional, cell-based
Outline: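 Gαqi5-transfected hMOR-CHO cells (DMEM/F12, 10% FBS, hygromycin B, 37 °C/5% CO2), plated 4 h post-transfection, grown 24 h, loaded 30 min with Fluo-4 AM plus probenecid in HBSS:HEPES. Test agent at varying concentrations in triplicate added after 15 s of reading. Fluorescence 494/516 nm over 120 s; at least three independent experiments.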

Mus musculus [19] = test: Reversal of morphine-induced antinociceptive activity in Swiss-Webster mouse assessed as wet-dog shakes at 30 to 100 mg/kg, sc measured after 3 mins up to 20 mins; assay type: functional, organism-based
Outline: (§1)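 After 72 h and 30 min habituation in an observation chamber, withdrawal was precipitated by s.c. test agent. Escape jumps and wet-dog shakes counted over 20 min, starting within 3 min of dosing; at least six mice per dose.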

Mus musculus [20] = test: Induction of escape jumps in Swiss-Webster mouse at 30 mg/kg, sc measured after 3 mins up to 20 mins; assay type: organism-based; set-up: dose 30 mg/kg, route subcutaneous; conditions: in vivo; outline: as §1
Mus musculus [21] = test: Reversal of morphine-induced antinociceptive activity in Swiss-Webster mouse assessed as escape jumps at 30 to 100 mg/kg, sc measured after 3 mins up to 20 mins; assay type: functional, organism-based; outline: as §1
[22] = biological target: Delta-type opioid receptor (Mus musculus) (UniProt P32300); test: Agonist activity at mouse DOR expressed in CHO cells after […] by [35S]GTPgammaS binding assay relative to naltrexone; assay type: functional, cell-based
Mus musculus [23] = organism: Mus musculus; test: Selectivity ratio of EC50 for mouse DOR to EC50 for mouse MOR
Mus musculus [24] = test: Induction of wet-dog shakes in Swiss-Webster mouse at 30 mg/kg, sc measured after 3 mins up to 20 mins; assay type: organism-based; set-up: dose 30 mg/kg, route subcutaneous; conditions: in vivo; outline: as §1
Mus musculus [25] = organism: Mus musculus; test: Selectivity ratio of EC50 for mouse KOR to EC50 for mouse MOR

T1 sequence (P42866 whole entry): as the sequence (P42866 whole entry) above

| SMILES | EC50 (Mu-type opioid receptor [1]) [nM] | Ki (Mu-type opioid receptor [2]) [nM] | Ratio Ki (Mus musculus [3]) | Emax [4] [%] | Ki [5] [nM] | Ratio Ki (Mus musculus [7]) | Ki [8] [nM] | also measured |
| --- | --- | --- | --- | --- | --- | --- | --- | --- |
| O=C(N[C@H]1CC[C@@]2(O)[C@H]3Cc4ccc(O)c5c4[C@@]2(CCN3CC2CC2)[C@H]1O5)c1cc2ccc([N+](=O)[O-])cc2cn1 | 42.7 | 3.6 | 4.5 | 13.4 | 55.3 | 16 | 16 | Activity (Mus musculus [6]): inactive |
| O=C(N[C@H]1CC[C@@]2(O)[C@H]3Cc4ccc(O)c5c4[C@@]2(CCN3CC2CC2)[C@H]1O5)c1cc2ccccc2cn1 | – | – | – | – | – | – | – | AD50 (Mus musculus [9]): 0.45 mg/kg; EC50 [10]: 10.9 nM; EC50 [11]: 98.6 nM; Emax [12]: 13.1%; Emax [13]: 53.5% |
| Cc1nc(C(=O)N[C@H]2CC[C@@]3(O)[C@H]4Cc5ccc(O)c6c5[C@@]3(CCN4CC3CC3)[C@H]2O6)cc2ccccc12 | – | – | – | – | – | – | – | MPE (Mus musculus [14]): <20% |
| N#Cc1nc(C(=O)N[C@H]2CC[C@@]3(O)[C@H]4Cc5ccc(O)c6c5[C@@]3(CCN4CC3CC3)[C@H]2O6)cc2ccccc12 | – | – | 10 | – | – | 131 | – | MPE (Mus musculus [14]): 56.9% |
| O=C(CNC(=O)c1cc2ccccc2cn1)N[C@H]1CC[C@@]2(O)[C@H]3Cc4ccc(O)c5c4[C@@]2(CCN3CC2CC2)[C@H]1O5 | – | – | 0.2 | – | – | 3.4 | – | – |
| O=C(N[C@H]1CC[C@@]2(O)[C@H]3Cc4ccc(O)c5c4[C@@]2(CCN3CC2CC2)[C@H]1O5)c1ncc2ccccc2n1 | – | – | 4.6 | – | – | 71 | – | – |
| CN1Cc2ccccc2C[C@H]1C(=O)N[C@H]1CC[C@@]2(O)[C@H]3Cc4ccc(O)c5c4[C@@]2(CCN3CC2CC2)[C@H]1O5 | – | – | 2.3 | – | – | 3.2 | – | – |
| O=C(CCc1cc2ccccc2cn1)N[C@H]1CC[C@@]2(O)[C@H]3Cc4ccc(O)c5c4[C@@]2(CCN3CC2CC2)[C@H]1O5 | – | – | 2.4 | – | – | 12 | – | – |
| COc1c(C(=O)N[C@H]2CC[C@@]3(O)[C@H]4Cc5ccc(O)c6c5[C@@]3(CCN4CC3CC3)[C@H]2O6)nc(Cl)c2ccccc12 | – | – | – | – | – | – | – | EC50 [15]: 26.4 nM; IC50 (Mu-type opioid receptor [16]): 23.7 nM; inhibition (Mu-type opioid receptor [16]): Dose-dependent effect; EC50 [11]: 32.6 nM; ED50 (Mus musculus [17]): 0.73 mg/kg; Emax [13]: 54.8%; Activity (Mu-type opioid receptor [18]): inactive |
| CN(C)c1ccc2c(c1)CN(C)C(C(=O)N[C@H]1CC[C@@]3(O)[C@H]4Cc5ccc(O)c6c5[C@@]3(CCN4CC3CC3)[C@H]1O6)C2 (some centres not stated) | 11.4 | 1.79 | 2.7 | 26.2 | 4.5 | 2.5 | 4.91 | – |
| CN(C)c1ccc2cc(C(=O)N[C@H]3CC[C@@]4(O)[C@H]5Cc6ccc(O)c7c6[C@@]4(CCN5CC4CC4)[C@H]3O7)ncc2c1 | 4.7 | 4.4 | 20 | 6.32 | 68.6 | 16 | 88 | Activity (Mus musculus [6]): inactive |
| O=C(N[C@H]1CC[C@@]2(O)[C@H]3Cc4ccc(O)c5c4[C@@]2(CCN3CC2CC2)[C@H]1O5)c1ncc2ccccc2c1O | – | – | – | – | – | – | – | MPE (Mus musculus [14]): <20% |
| O=C(N[C@H]1CC[C@@]2(O)[C@H]3Cc4ccc(O)c5c4[C@@]2(CCN3CC2CC2)[C@H]1O5)c1cc2cc([N+](=O)[O-])ccc2cn1 | 31.5 | 5.7 | 4.9 | 12.5 | 94.7 | 16 | 27.9 | Activity (Mus musculus [19]): inactive; IC50 (Mu-type opioid receptor [16]): 2730 nM; inhibition (Mu-type opioid receptor [16]): Dose-dependent effect; AD50 (Mus musculus [9]): 0.92 mg/kg; Activity (Mus musculus [20]): Non-toxic; Activity (Mus musculus [21]): inactive; Ratio [22]: 10; Ratio EC50 (Mus musculus [23]): 3.4; MPE (Mus musculus [6]; route subcutaneous): 8.9%; Activity (Mus musculus [24]): Non-toxic; EC50 [10]: 62.6 nM; EC50 [11]: 108 nM; Emax [12]: 21.1%; Emax [13]: 67.7%; Ratio EC50 (Mus musculus [25]): 2; Activity (Mu-type opioid receptor [18]): inactive |
| O=C(Cc1cc2ccccc2cn1)N[C@H]1CC[C@@]2(O)[C@H]3Cc4ccc(O)c5c4[C@@]2(CCN3CC2CC2)[C@H]1O5 | – | – | 0.9 | – | – | 10 | – | – |
| COc1cc2cnc(C(=O)N[C@H]3CC[C@@]4(O)[C@H]5Cc6ccc(O)c7c6[C@@]4(CCN5CC4CC4)[C@H]3O7)cc2cc1OC | 85.2 | 13.4 | 4.6 | 14 | 69.2 | 5.2 | 61 | – |
| O=C(N[C@H]1CC[C@@]2(O)[C@H]3Cc4ccc(O)c5c4[C@@]2(CCN3CC2CC2)[C@H]1O5)c1nc(Cl)c2ccccc2c1O | – | – | 25 | – | – | 24 | – | – |
